Test results reported in ChEMBL document CHEMBL3351655, “Scaffold decoration at positions 5 and 8 of 1,2,4-triazolo[1,5-c]pyrimidines to explore the antagonist profiling on adenosine receptors: a preliminary structure-activity relationship study” (J Med Chem, 2014).

What was measured:
Adenosine receptor A2b = target: T1, Adenosine receptor A2b (Homo sapiens, UniProt P29275); experiment: Antagonist activity at human adenosine A2B receptor expressed in CHO cells assessed as inhibition of NECA-stimulated adenylyl cyclase activity; type: functional, cell-based
T1 sequence (P29275 whole entry): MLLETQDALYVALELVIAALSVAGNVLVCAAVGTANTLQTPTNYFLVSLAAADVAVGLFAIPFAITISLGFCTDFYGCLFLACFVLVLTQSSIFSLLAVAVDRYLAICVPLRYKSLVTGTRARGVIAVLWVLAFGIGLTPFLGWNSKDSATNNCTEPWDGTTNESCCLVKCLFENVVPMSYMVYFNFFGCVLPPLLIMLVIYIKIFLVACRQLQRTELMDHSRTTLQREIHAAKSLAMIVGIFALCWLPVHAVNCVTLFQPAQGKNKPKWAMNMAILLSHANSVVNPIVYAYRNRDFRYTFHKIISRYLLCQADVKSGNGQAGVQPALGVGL
Outline: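 Membranes from stably transfected CHO cells, made with a single high-speed centrifugation of the homogenate. Incubated 20 min with about 150 000 cpm [α-³²P]ATP, in a mixture without EGTA and NaCl. IC50 for concentration-dependent inhibition of NECA-stimulated adenylyl cyclase was fitted with the Hill equation and converted to Ki by Cheng–Prusoff.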

Adenosine receptor A2a = Adenosine receptor A2a (Homo sapiens, UniProt P29274); experiment: Displacement of [3H]NECA from human adenosine A2A receptor expressed in CHO cells; type: cell-based
Adenosine receptor A1 = target: T2, Adenosine receptor A1 (Homo sapiens, UniProt P30542); experiment: Displacement of [3H]CCPA from human adenosine A1 receptor expressed in CHO cells; type: cell-based
T2 sequence (P30542 whole entry): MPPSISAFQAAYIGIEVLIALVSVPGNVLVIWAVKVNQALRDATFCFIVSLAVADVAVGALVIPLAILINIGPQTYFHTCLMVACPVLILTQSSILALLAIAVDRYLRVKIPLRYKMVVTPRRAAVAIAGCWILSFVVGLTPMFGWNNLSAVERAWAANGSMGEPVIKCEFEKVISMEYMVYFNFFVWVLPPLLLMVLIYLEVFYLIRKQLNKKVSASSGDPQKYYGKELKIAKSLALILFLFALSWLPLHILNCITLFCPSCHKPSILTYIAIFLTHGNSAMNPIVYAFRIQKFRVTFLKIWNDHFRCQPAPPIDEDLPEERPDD
Outline: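 Stably transfected CHO cells were homogenised and spun at 1000g to remove nuclei and fragments. Membranes were then pelleted at 100 000g, resuspended in binding buffer, frozen in liquid nitrogen and stored. Radioligand was [³H]CCPA, with nonspecific binding defined by 1 mM theophylline.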

Adenosine receptor A3 = target: T3, Adenosine receptor A3 (Homo sapiens, UniProt P0DMS8); experiment: Displacement of [3H]NECA from human adenosine A3 receptor expressed in CHO cells; type: cell-based
T3 sequence (P0DMS8 whole entry): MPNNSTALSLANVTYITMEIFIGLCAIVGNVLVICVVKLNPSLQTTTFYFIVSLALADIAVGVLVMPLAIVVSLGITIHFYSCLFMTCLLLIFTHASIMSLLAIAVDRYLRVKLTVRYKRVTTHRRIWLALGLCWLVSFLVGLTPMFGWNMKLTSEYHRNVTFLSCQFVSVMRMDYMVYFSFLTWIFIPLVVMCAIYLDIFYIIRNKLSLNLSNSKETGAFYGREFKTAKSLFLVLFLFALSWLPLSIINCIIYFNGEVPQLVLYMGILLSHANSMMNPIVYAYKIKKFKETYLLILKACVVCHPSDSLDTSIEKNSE
Outline: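 Radioligand [³H]NECA was used on membranes from stably transfected CHO cells, prepared by a 1000g clearing spin then pelleting at 100 000g. Pellets were resuspended in binding buffer, frozen in liquid nitrogen and stored. Nonspecific binding was defined with 100 μM R-PIA.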

[1] = target: Adenosine receptors; A1 & A3 (Homo sapiens) (UniProt P30542+P0DMS8); experiment: Selectivity ratio of Ki for human adenosine A1 receptor expressed in CHO cells to Ki for human adenosine A3 receptor expressed in CHO cells; type: cell-based
CHO [2] = experiment: Selectivity ratio of Ki for human adenosine A2A receptor expressed in CHO cells to Ki for human adenosine A3 receptor expressed in CHO cells; type: cell-based
CHO [3] = experiment: Selectivity ratio of Ki for human adenosine A1 receptor expressed in CHO cells to Ki for human adenosine A2A receptor expressed in CHO cells; type: cell-based

Adenosine receptor A2a, sequence (P29274 whole entry): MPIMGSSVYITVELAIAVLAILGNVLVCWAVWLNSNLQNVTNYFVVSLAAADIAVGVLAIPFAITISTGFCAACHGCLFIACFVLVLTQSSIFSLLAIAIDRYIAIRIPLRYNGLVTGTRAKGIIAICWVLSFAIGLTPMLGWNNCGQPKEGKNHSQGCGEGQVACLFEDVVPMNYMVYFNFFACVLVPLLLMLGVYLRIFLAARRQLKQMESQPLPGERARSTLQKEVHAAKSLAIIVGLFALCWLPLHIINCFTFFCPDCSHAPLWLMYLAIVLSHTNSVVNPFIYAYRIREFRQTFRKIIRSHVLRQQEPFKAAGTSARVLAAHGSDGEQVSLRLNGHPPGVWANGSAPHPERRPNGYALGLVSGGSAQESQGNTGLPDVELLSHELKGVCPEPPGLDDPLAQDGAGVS

Row | SMILES | Ki (Adenosine receptor A2b) | Ki (Adenosine receptor A2a) | Ki (Adenosine receptor A1) | Ki (Adenosine receptor A3) | Ratio Ki [1] | Ratio Ki (CHO [2]) | Ratio Ki (CHO [3])
1 | CCOC(=O)c1cnc(NN2CCOCC2)n2nc(-c3ccco3)nc12 | > 10 µM | > 100 µM | > 100 µM | > 30 µM | – | – | –
2 | CNC(=O)c1cnc(NC(=O)NC2CCCCC2)n2nc(-c3ccco3)nc12 | > 30 µM | 1.52 µM | 8.99 µM | 18.7 µM | 0.48 | 0.08 | 5.91
3 | CCOC(=O)c1cnc(NCc2ccc(Cl)cc2)n2nc(-c3ccco3)nc12 | 1.63 µM | 0.0732 µM | 0.866 µM | 0.0568 µM | 15.2 | 1.29 | 11.8
4 | CCOC(=O)c1cnc(NC)n2nc(-c3ccco3)nc12 | 2.45 µM | 0.104 µM | 0.978 µM | 0.00414 µM | 236 | 25.1 | 9.4
5 | CNC(=O)c1cnc(NC(=O)Cc2ccccc2)n2nc(-c3ccco3)nc12 | 4.84 µM | 0.0124 µM | 0.296 µM | 1.19 µM | 0.25 | 0.01 | 23.9
6 | O=C(Nc1ccccc1)Nc1ncc(C(=O)NCCc2ccccc2)c2nc(-c3ccco3)nn12 | > 30 µM | 0.0514 µM | 0.365 µM | 1.35 µM | 0.27 | 0.04 | 7.1
7 | CC(C)Nc1ncc(C(=O)O)c2nc(-c3ccco3)nn12 | > 10 µM | 7.66 µM | 4.49 µM | 17.5 µM | 0.26 | 0.44 | 0.59
8 | O=C(O)c1cnc(NCc2ccc(C(F)(F)F)cc2)n2nc(-c3ccco3)nc12 | > 30 µM | 18 µM | > 100 µM | 15.9 µM | > 6.29 | 1.13 | > 5.55
9 | CCOC(=O)c1cnc(NCc2ccc(OC)c(OC)c2)n2nc(-c3ccco3)nc12 | 13.3 µM | 0.116 µM | 0.315 µM | 0.0387 µM | 8.14 | 3 | 2.71
10 | CCOC(=O)c1cnc(N2CCCC2)n2nc(-c3ccco3)nc12 | > 10 µM | 10.2 µM | 15.6 µM | 0.836 µM | 18.7 | 12.2 | 1.53
11 | O=C(O)c1cnc(NC2CCCC2)n2nc(-c3ccco3)nc12 | > 10 µM | 37.3 µM | 3.79 µM | 17.7 µM | 0.21 | 2.11 | 0.1
12 | CCOC(=O)c1cnc(NOC)n2nc(-c3ccco3)nc12 | > 10 µM | 0.21 µM | 6.51 µM | 1.19 µM | 5.47 | 0.18 | 31
13 | CCOC(=O)c1cnc(NCC2CCCCC2)n2nc(-c3ccco3)nc12 | > 10 µM | 0.121 µM | 0.432 µM | 0.0412 µM | 10.5 | 2.94 | 3.57
14 | O=C(O)c1cnc(NCC2CCCCC2)n2nc(-c3ccco3)nc12 | > 10 µM | 33.9 µM | 2.74 µM | 15.8 µM | 0.17 | 2.14 | 0.08
15 | O=C(O)c1cnc(NC(c2ccccc2)c2ccccc2)n2nc(-c3ccco3)nc12 | > 30 µM | > 100 µM | 2.45 µM | 2.07 µM | 1.18 | > 48 | < 0.02
16 | CCCCCNc1ncc(C(=O)OCC)c2nc(-c3ccco3)nn12 | > 10 µM | 0.0501 µM | 0.613 µM | 0.0113 µM | 54.2 | 4.43 | 12.2
17 | CCOC(=O)c1cnc(N2CCOCC2)n2nc(-c3ccco3)nc12 | > 10 µM | 17.6 µM | > 100 µM | 8.7 µM | > 11.5 | 2.02 | > 5.68
18 | CCOC(=O)c1cnc(NC2CCC2)n2nc(-c3ccco3)nc12 | > 3 µM | 0.0289 µM | 0.0752 µM | 0.0117 µM | 6.42 | 2.47 | 2.6
19 | CCOC(=O)c1cnc(NC(=O)Cc2ccccc2)n2nc(-c3ccco3)nc12 | > 30 µM | 42.7 µM | > 100 µM | 2.59 µM | > 38.6 | 16.5 | > 2.34
20 | O=C(Nc1ncc(C(=O)NCCc2ccccc2)c2nc(-c3ccco3)nn12)NC1CCCCC1 | > 30 µM | 0.773 µM | > 100 µM | 4.22 µM | > 23.7 | 0.18 | > 129
21 | COc1ccc(CNc2ncc(C(=O)O)c3nc(-c4ccco4)nn23)cc1OC | > 30 µM | 5.32 µM | 0.958 µM | 0.159 µM | 6.02 | 33.4 | –
22 | COc1ccc(CCCn2ncc3c2nc(N)n2nc(-c4ccco4)nc32)cc1 | > 10 µM | – | 1.11 µM | > 10 µM | – | – | –
23 | CNc1ncc(C(=O)O)c2nc(-c3ccco3)nn12 | > 10 µM | > 100 µM | > 100 µM | 15.9 µM | > 6.29 | > 6.29 | –
24 | O=C(O)c1cnc(NCc2ccc(Cl)cc2)n2nc(-c3ccco3)nc12 | > 30 µM | > 100 µM | > 100 µM | 11.6 µM | > 8.62 | > 8.62 | –
